In ChEMBL document CHEMBL3992532, “Structure-Based Design of Macrocyclic Factor XIa Inhibitors: Discovery of the Macrocyclic Amide Linker” (J Med Chem, 2017):

What was measured:
Coagulation factor XI [1] = biological target: T1, Coagulation factor XI (Homo sapiens, UniProt P03951); assay: Inhibition of human coagulation factor 11a using pyroGlu-Pro-Arg-pNA as substrate after 10 to 120 mins at 37 degC by spectrophotometric method
Method in brief: (§1)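 Purified human proteases, 37 °C; reaction started by adding enzyme to substrate (up to 4× Km) ± inhibitor; compound from DMSO, 1% DMSO final except where noted. […] Buffers: FXIa, chymotrypsin, tPA, plasmin, urokinase in 50 mM HEPES pH 7.4, 145 mM NaCl, 5 mM KCl, 0.1% PEG 8000; FXa, thrombin, trypsin, plasma kallikrein, aPC in 100 mM Na phosphate pH 7.4, 200 mM NaCl, 0.5% PEG 8000; FIXa in 50 mM Tris pH 7.4, 100 mM NaCl, 5 mM CaCl2, 0.5% PEG 8000, 2% DMSO.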

[2] = Half life in Beagle dog at 0.2 mg/kg, iv administered as 10 mins infusion or 0.4 mg/kg, po via gavage administered as cassette dose by LC-MS/MS method; format: ADME, organism-based, Canis lupus familiaris; settings: in vivo
Method in brief: (§2)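 Dog PK vehicles as footnoted: iv in 70% PEG 400/20% water/10% ethanol; po either 70% PEG 400/20% TPGS/10% ethanol or the same PEG 400/water/ethanol vehicle used for iv.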

[3] = Volume of distribution at steady state in Beagle dog at 0.2 mg/kg, iv administered as 10 mins infusion or 0.4 mg/kg, po via gavage administered as cassette dose by LC-MS/MS method; format: ADME, organism-based, Canis lupus familiaris; settings: in vivo, read-out: Vdss; method in brief: as §2
Canis familiaris [4] = assay: Oral bioavailability in Beagle dog at 0.4 mg/kg administered via gavage as cassette dose by LC-MS/MS method; format: ADME, organism-based, Canis lupus familiaris; settings: in vivo; method in brief: as §2
Canis familiaris [5] = assay: AUC in Beagle dog at 0.4 mg/kg, po administered via gavage as cassette dose by LC-MS/MS method; format: ADME, organism-based, Canis lupus familiaris; settings: in vivo; method in brief: as §2
[6] = Half life in dog liver microsomes; format: ADME, Canis lupus familiaris, microsome
Plasma = assay: Anticoagulant activity in human plasma assessed as concentration required to produce 50% increase in activated partial thromboplastin time; format: functional
Method in brief: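 Citrated (one-tenth volume 0.11 M) plasma from healthy volunteers, spun 2,000 g 10 min, kept on ice; 10 mM DMSO stock diluted in plasma, up to 7 concentrations; aPTT on automated coagulometer, duplicates as mean ratio to baseline; EC1.5x (50% prolongation) by linear interpolation, as total plasma concentration.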

Coagulation factor VII = biological target: T2, Coagulation factor VII (Homo sapiens, UniProt P08709); assay: Inhibition of human coagulation factor 7a using H-(D)-Ile-Pro-Arg-pNA as substrate after 10 to 120 mins at 25 degC by spectrophotometric method
T2 sequence (P08709 whole entry): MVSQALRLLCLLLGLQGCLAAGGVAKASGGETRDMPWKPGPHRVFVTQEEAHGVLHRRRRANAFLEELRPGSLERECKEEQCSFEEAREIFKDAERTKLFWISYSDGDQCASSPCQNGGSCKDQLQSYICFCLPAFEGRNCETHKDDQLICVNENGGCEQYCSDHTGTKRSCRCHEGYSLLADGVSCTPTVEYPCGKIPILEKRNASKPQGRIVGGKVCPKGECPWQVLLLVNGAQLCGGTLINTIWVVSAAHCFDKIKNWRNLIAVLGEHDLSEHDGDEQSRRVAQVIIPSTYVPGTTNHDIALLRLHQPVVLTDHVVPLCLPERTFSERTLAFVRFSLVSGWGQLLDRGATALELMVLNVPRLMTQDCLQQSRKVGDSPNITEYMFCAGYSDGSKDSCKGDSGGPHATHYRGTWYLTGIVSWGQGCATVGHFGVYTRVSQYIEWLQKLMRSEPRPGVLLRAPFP

Coagulation factor IX = Coagulation factor IX (Homo sapiens, UniProt P00740); assay: Inhibition of human coagulation factor 9a using methylsulfonyl-D-cyclohexylglycyl-Gly-Arg-AMC as substrate after 10 to 120 mins at 37 degC by spectrophotometric method; method in brief: as §1
Coagulation factor X = Coagulation factor X (Homo sapiens, UniProt P00742); assay: Inhibition of human coagulation factor 10a using N-benzoyl-Ile-Glu-(OH,OMe)-Gly-Arg-pNA as substrate after 10 to 120 mins at 37 degC by spectrophotometric method; method in brief: as §1
Coagulation factor XII = biological target: T3, Coagulation factor XII (Homo sapiens, UniProt P00748); assay: Inhibition of human coagulation factor 12a using H-(D)-CHT-Gly-Arg-pNA as substrate after 10 to 120 mins at 25 degC by spectrophotometric method
T3 sequence (P00748 whole entry): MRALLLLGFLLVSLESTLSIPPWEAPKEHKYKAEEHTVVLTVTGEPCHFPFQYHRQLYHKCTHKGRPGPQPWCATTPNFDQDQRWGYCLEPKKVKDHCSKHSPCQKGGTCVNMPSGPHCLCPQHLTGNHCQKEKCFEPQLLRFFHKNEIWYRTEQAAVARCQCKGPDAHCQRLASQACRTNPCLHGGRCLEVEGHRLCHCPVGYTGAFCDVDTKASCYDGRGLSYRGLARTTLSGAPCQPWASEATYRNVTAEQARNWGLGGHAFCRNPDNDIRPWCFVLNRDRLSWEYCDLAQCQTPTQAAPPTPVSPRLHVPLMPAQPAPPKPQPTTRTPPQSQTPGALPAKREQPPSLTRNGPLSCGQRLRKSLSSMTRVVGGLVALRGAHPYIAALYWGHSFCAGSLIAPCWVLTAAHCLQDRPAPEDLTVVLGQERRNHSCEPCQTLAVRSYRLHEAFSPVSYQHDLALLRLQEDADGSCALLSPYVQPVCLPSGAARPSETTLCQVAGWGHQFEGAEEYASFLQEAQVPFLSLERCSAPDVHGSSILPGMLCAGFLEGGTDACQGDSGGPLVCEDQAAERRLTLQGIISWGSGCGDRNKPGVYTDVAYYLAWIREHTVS

Prothrombin = Prothrombin (Homo sapiens, UniProt P00734); assay: Inhibition of human thrombin using pyroGlu-Pro-Arg-pNA as substrate after 10 to 120 mins at 37 degC by spectrophotometric method; method in brief: as §1
[7] = Inhibition of human trypsin using N-benzoyl-Ile-Glu-(OH,OMe)-Gly-Arg-pNA as substrate after 10 to 120 mins at 37 degC by spectrophotometric method; method in brief: as §1
Plasma kallikrein = Plasma kallikrein (Homo sapiens, UniProt P03952); assay: Inhibition of human plasma kallikrein using H-(D)-Pro-Phe-Arg-pNA as substrate after 10 to 120 mins at 37 degC by spectrophotometric method; method in brief: as §1
[8] = biological target: Vitamin K-dependent protein C (Homo sapiens, UniProt P04070); assay: Inhibition of human activated protein C using pyroGlu-Pro-Arg-pNA as substrate after 10 to 120 mins at 37 degC by spectrophotometric method; method in brief: as §1
Plasminogen = Plasminogen (Homo sapiens, UniProt P00747); assay: Inhibition of human plasmin using H-(D)-Val-Leu-LyspNA as substrate after 10 to 120 mins at 37 degC by spectrophotometric method; method in brief: as §1
[9] = biological target: Tissue-type plasminogen activator (Homo sapiens, UniProt P00750); assay: Inhibition of human tissue plasminogen activator using methylsulfonyl-D-cyclohexylalanyl-GlyArg-pNA as substrate after 10 to 120 mins at 37 degC by spectrophotometric method; method in brief: as §1
[10] = biological target: Urokinase-type plasminogen activator (Homo sapiens, UniProt P00749); assay: Inhibition of human urokinase using pyro-Glu-Gly-Arg-pNA as substrate after 10 to 120 mins at 37 degC by spectrophotometric method; method in brief: as §1
[11] = Inhibition of human chymotrypsin using MeO-SucArg-Pro-Tyr-pNA as substrate after 10 to 120 mins at 37 degC by spectrophotometric method; method in brief: as §1
Coagulation factor XI [12] = biological target: T1, Coagulation factor XI; assay: Inhibition of human coagulation factor 11a using pyroGlu-Pro-Arg-pNA as substrate after 10 to 120 mins at 25 degC by spectrophotometric method

T1 sequence (P03951 19-387 limits assumed): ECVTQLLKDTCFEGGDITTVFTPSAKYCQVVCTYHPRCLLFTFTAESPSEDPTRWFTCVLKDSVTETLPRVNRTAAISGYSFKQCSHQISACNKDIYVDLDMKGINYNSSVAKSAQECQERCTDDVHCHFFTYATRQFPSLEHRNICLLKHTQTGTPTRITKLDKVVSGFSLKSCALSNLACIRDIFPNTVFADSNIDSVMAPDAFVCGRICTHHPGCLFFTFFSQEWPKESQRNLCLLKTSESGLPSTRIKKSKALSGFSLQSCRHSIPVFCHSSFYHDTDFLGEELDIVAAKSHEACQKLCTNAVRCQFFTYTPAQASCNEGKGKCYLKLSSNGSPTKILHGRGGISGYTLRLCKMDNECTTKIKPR
T1 sequence (P03951 388-625 limits assumed): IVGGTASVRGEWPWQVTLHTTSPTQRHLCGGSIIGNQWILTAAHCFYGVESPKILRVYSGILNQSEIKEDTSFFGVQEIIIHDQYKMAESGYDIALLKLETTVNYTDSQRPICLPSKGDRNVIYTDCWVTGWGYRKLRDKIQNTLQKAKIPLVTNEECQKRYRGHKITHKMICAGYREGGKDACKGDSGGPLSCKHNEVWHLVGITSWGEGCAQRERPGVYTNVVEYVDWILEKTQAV
Vitamin K-dependent protein C, sequence (P04070 43-197 limits assumed): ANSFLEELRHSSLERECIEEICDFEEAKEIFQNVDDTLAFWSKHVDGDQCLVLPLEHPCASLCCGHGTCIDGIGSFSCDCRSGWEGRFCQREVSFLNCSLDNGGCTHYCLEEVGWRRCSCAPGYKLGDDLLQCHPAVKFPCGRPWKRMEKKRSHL
Vitamin K-dependent protein C, sequence (P04070 212-461 limits assumed): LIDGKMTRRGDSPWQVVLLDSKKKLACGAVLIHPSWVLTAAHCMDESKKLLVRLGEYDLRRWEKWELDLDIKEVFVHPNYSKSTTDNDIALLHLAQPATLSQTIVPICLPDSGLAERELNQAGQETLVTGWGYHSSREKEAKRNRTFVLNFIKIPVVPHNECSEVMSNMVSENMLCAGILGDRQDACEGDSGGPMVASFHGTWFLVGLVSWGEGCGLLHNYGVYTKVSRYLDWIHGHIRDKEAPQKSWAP
Tissue-type plasminogen activator, sequence (P00750 whole entry): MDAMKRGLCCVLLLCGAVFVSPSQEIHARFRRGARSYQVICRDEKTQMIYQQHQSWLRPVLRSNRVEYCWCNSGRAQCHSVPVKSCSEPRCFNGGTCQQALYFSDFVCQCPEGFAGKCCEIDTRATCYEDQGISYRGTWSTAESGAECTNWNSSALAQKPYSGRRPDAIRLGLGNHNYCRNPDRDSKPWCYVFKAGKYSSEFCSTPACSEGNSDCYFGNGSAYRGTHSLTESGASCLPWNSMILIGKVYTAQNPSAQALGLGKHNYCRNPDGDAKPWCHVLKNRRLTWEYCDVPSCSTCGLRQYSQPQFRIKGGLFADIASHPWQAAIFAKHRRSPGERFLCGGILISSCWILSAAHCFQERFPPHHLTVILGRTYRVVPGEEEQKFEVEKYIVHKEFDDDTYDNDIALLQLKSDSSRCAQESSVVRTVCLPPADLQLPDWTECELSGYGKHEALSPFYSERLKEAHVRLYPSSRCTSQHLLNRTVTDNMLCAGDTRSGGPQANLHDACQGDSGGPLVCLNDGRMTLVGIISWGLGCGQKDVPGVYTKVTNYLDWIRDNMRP
Plasminogen, sequence (P00747 97-580 limits assumed): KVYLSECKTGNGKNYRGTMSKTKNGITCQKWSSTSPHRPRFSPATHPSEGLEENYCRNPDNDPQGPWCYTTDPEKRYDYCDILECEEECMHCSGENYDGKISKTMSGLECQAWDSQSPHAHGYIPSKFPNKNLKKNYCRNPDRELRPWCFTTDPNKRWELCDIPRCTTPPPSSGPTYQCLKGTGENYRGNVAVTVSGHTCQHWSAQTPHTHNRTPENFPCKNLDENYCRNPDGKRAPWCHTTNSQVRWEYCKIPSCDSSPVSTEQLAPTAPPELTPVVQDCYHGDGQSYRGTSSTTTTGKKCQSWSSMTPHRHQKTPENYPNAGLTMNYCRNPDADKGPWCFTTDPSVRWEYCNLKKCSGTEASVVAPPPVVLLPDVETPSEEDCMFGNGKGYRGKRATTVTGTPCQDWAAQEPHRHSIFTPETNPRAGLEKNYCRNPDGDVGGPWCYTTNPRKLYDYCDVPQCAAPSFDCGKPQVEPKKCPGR
Plasminogen, sequence (P00747 581-810 limits assumed): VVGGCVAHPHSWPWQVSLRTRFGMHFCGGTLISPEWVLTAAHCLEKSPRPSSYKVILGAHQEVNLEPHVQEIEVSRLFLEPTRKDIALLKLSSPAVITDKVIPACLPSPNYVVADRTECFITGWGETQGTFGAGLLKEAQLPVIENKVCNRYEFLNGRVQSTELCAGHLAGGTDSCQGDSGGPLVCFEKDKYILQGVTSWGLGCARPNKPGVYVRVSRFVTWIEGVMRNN
Coagulation factor X, sequence (P00742 41-179 limits assumed): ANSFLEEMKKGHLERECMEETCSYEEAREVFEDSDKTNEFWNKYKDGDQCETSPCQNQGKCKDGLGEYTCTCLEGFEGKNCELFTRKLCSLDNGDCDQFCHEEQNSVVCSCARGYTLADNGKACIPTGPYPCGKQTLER
Coagulation factor X, sequence (P00742 235-488 limits assumed): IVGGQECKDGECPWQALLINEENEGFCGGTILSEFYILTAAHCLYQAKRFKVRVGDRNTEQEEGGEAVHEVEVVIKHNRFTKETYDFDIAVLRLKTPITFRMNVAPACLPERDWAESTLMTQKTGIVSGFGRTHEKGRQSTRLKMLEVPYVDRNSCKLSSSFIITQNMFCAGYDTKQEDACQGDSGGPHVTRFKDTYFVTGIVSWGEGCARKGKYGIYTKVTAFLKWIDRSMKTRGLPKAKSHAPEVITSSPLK
Coagulation factor IX, sequence (P00740 47-191 limits assumed): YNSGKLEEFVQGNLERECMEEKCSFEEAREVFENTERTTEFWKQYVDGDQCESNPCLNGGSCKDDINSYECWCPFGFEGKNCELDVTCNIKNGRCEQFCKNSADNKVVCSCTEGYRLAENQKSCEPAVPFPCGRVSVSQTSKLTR
Coagulation factor IX, sequence (P00740 227-461 limits assumed): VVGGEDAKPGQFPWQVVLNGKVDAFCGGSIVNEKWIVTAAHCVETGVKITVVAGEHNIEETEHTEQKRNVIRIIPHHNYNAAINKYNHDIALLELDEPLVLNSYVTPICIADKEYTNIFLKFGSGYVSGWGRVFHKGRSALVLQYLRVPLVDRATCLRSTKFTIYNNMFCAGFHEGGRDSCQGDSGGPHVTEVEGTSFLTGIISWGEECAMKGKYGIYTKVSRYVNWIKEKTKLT
Plasma kallikrein, sequence (P03952 20-390 limits assumed): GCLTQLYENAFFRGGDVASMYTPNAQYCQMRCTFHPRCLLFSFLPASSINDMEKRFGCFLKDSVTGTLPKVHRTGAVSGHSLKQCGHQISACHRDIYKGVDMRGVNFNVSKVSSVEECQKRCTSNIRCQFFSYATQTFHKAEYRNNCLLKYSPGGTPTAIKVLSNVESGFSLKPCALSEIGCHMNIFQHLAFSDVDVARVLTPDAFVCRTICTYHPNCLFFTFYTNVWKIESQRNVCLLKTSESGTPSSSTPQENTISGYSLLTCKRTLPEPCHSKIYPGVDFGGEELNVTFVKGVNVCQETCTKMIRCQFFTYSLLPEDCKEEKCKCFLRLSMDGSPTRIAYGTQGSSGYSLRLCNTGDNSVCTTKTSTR
Plasma kallikrein, sequence (P03952 391-638 limits assumed): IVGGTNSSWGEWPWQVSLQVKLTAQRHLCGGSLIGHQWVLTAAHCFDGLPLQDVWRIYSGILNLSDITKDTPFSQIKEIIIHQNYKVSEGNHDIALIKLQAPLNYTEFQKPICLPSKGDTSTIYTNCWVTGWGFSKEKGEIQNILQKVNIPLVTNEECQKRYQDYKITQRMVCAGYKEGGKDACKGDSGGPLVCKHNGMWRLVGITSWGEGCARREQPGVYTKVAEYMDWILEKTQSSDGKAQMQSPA

Row | Ki (Coagulation factor XI [1]) [µM] | half-life [2] [h] | Vd [3] [L/kg] | F (Canis familiaris [4]) [%] | AUC (Canis familiaris [5]) [µM·h] | half-life [6] [h] | Ki (Coagulation factor VII) [µM] | Ki (Coagulation factor IX) [µM] | Ki (Coagulation factor X) [µM] | Ki (Coagulation factor XII) [µM] | Ki (Prothrombin) [µM] | Ki [7] [µM] | Ki (Plasma kallikrein) [µM] | Ki [8] [µM] | Ki (Plasminogen) [µM] | Ki [9] [µM] | Ki [10] [µM] | Ki [11] [µM] | Ki (Coagulation factor XI [12]) [µM] | Compound | EC1.5 (Plasma) [µM]
1 | 0.159 | 2.1 | 2.2 | 17 | 0.119 | 1.47 | – | – | – | – | – | – | – | – | – | – | – | – | – | COC(=O)Nc1ccc2c(c1)OCCCCCC[C@H](NC(=O)/C=C/c1cc(Cl)ccc1-n1cnnn1)c1nc-2c[nH]1 | –
2 | 0.0058 | – | – | – | – | – | > 13.4 | > 27.1 | > 13.3 | > 3.05 | > 11.5 | > 10 | 0.519 | > 21.5 | > 15.2 | > 6.15 | > 15.1 | > 4.53 | – | COC(=O)Nc1ccc(-c2nc([C@H](Cc3ccccc3)NC(=O)/C=C/c3cc(Cl)ccc3-n3cnnn3)[nH]c2Cl)cc1 | 5.3
3 | – | – | – | – | – | – | – | – | – | – | – | – | – | – | – | – | – | – | 0.42 | COC(=O)Nc1ccc2c(c1)OCCCCC[C@H](NC(=O)/C=C/c1cc(Cl)ccc1-n1cnnn1)c1nc-2c[nH]1 | –
